What was measured:
[1] = test system: p70S6 kinase phosphorylation at Thr389; experiment: p70S6K phosphorylation at Thr389 in peripheral blood lymphocytes; format: in vivo, human
Method in brief: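 Sirolimus-alone study only, oral weekly dosing. Blood drawn before dosing at baseline, week 1 day 2 and day 4, week 2 day 1, week 5 day 1. CD3+ cells enriched after density centrifugation, cryopreserved, then given medium or PMA (0.5 µg/ml) plus ionomycin (0.025 µg/ml), 1 hr, 37 °C. Western blot for phospho-Thr389 and total p70S6K, densitometry, cohort means, paired t-test. Indirect response model with rebound (kin, kout; baseline 100%), FOCE with interaction.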

[2] = oral multiple dosing; ref [17]–[19]; cited from earlier work
[3] = Adverse events; format: in vivo, human
[4] = indirect response model with rebound
[5] = three studies collectively, 138 subjects

CO[C@H]1C[C@@H]2CC[C@@H](C)[C@@](O)(O2)C(=O)C(=O)N2CCCC[C@H]2C(=O)O[C@H]([C@H](C)C[C@@H]2CC[C@@H](O)[C@H](OC)C2)CC(=O)[C@H](C)/C=C(\C)[C@@H](O)[C@@H](OC)C(=O)[C@H](C)C[C@H](C)/C=C/C=C/C=C/1C [Sirolimus]
23: Elevated Transaminases (adverse event) ([3]; Total (n=138))
22: Decreased platelets (adverse event) ([3]; Total (n=138))
72: Hyperglycemia (adverse event) ([3]; Total (n=138))
14: Infection (adverse event) ([3]; Total (n=138)) | Lymphopenia, grade 3 or 4 ([3]; Total (n=138)) | Rash (adverse event) ([3]; Total (n=138))
41%: Lymphopenia, subjects with toxicity [3, 5]
six out of twelve: Rebound effect on phospho-p70S6K (levels exceeded baseline at later time points), subjects ([1]; sirolimus alone study)
58: Diarrhea (adverse event) ([3]; Total (n=138))
7: Hyperglycemia, grade 3 or 4 ([3]; Total (n=138)) | Neutropenia (adverse event) ([3]; Total (n=138))
33: Vomiting (adverse event) ([3]; Total (n=138))
6: Hyperglycemia (adverse event) ([3]; Sirolimus Alone 20mg) | Hyperglycemia (adverse event) ([3]; Sirolimus Alone 30mg) | Diarrhea (adverse event) ([3]; Sirolimus Alone 60mg) | Hyperlipidemia (adverse event) ([3]; Sirolimus Alone 60mg) | Nausea (adverse event) ([3]; Sirolimus Alone 60mg) | Dyspnea (adverse event) ([3]; Total (n=138)) | Mucocutaneous dryness (adverse event) ([3]; Total (n=138)) | Pruritis (adverse event) ([3]; Total (n=138))
2(2): Pneumonia (adverse event) ([3]; Sirolimus Alone 20mg) | Pneumonia, grade 3 or 4 ([3]; Sirolimus Alone 20mg)
32: Anorexia (adverse event) ([3]; Total (n=138))
46: Anemia (adverse event) ([3]; Total (n=138)) | Fatigue (adverse event) ([3]; Total (n=138))
1(1): Infection (adverse event) ([3]; Sirolimus Alone 20mg) | Infection, grade 3 or 4 ([3]; Sirolimus Alone 20mg) | Anorexia (adverse event) ([3]; Sirolimus Alone 30mg) | Anorexia, grade 3 or 4 ([3]; Sirolimus Alone 30mg) | Infection (adverse event) ([3]; Sirolimus Alone 30mg) | Infection, grade 3 or 4 ([3]; Sirolimus Alone 30mg) | Infection (adverse event) ([3]; Sirolimus Alone 30mg (24h)) | Infection, grade 3 or 4 ([3]; Sirolimus Alone 30mg (24h)) | Hypoglycemia (adverse event) ([3]; Total (n=138)) | Hypoglycemia, grade 3 or 4 ([3]; Total (n=138)) | Nail Changes (adverse event) ([3]; Total (n=138)) | Nail Changes, grade 3 or 4 ([3]; Total (n=138))
1: Altered taste (adverse event) ([3]; Sirolimus Alone 10mg) | Anorexia (adverse event) ([3]; Sirolimus Alone 10mg) | Diarrhea (adverse event) ([3]; Sirolimus Alone 10mg) | Elevated Transaminases (adverse event) ([3]; Sirolimus Alone 10mg) | Infection (adverse event) ([3]; Sirolimus Alone 10mg) | Mucocutaneous dryness (adverse event) ([3]; Sirolimus Alone 10mg) | Paresthesia (adverse event) ([3]; Sirolimus Alone 10mg) | Rash (adverse event) ([3]; Sirolimus Alone 10mg) | Altered taste (adverse event) ([3]; Sirolimus Alone 20mg) | Anorexia (adverse event) ([3]; Sirolimus Alone 20mg) | Decreased platelets (adverse event) ([3]; Sirolimus Alone 20mg) | Dyspnea (adverse event) ([3]; Sirolimus Alone 20mg) | Lymphopenia, grade 3 or 4 ([3]; Sirolimus Alone 20mg) | Mucositis (adverse event) ([3]; Sirolimus Alone 20mg) | Decreased platelets (adverse event) ([3]; Sirolimus Alone 30mg) | Fatigue (adverse event) ([3]; Sirolimus Alone 30mg) | Hyperlipidemia, grade 3 or 4 ([3]; Sirolimus Alone 30mg) | Hypertension (adverse event) ([3]; Sirolimus Alone 30mg) | Lymphopenia, grade 3 or 4 ([3]; Sirolimus Alone 30mg) | Mucocutaneous dryness (adverse event) ([3]; Sirolimus Alone 30mg) | Nausea, grade 3 or 4 ([3]; Sirolimus Alone 30mg) | Pneumonia (adverse event) ([3]; Sirolimus Alone 30mg) | Rash (adverse event) ([3]; Sirolimus Alone 30mg) | Decreased platelets (adverse event) ([3]; Sirolimus Alone 30mg (4h)) | Elevated Transaminases (adverse event) ([3]; Sirolimus Alone 30mg (4h)) | Fatigue (adverse event) ([3]; Sirolimus Alone 30mg (4h)) | Hyperglycemia (adverse event) ([3]; Sirolimus Alone 30mg (4h)) | Mucositis (adverse event) ([3]; Sirolimus Alone 30mg (24h)) | Nausea (adverse event) ([3]; Sirolimus Alone 30mg (24h)) | Rash (adverse event) ([3]; Sirolimus Alone 30mg (24h)) | Anorexia (adverse event) ([3]; Sirolimus Alone 45mg (24h)) | Diarrhea, grade 3 or 4 ([3]; Sirolimus Alone 45mg (24h)) | Hyperglycemia (adverse event) ([3]; Sirolimus Alone 45mg (24h)) | Mood Alteration (adverse event) ([3]; Sirolimus Alone 45mg (24h)) | Decreased platelets (adverse event) ([3]; Sirolimus Alone 60mg) | Diarrhea, grade 3 or 4 ([3]; Sirolimus Alone 60mg) | Elevated Transaminases (adverse event) ([3]; Sirolimus Alone 60mg) | Fever (adverse event) ([3]; Sirolimus Alone 60mg) | Hyperlipidemia, grade 3 or 4 ([3]; Sirolimus Alone 60mg) | Infection (adverse event) ([3]; Sirolimus Alone 60mg) | Rash (adverse event) ([3]; Sirolimus Alone 60mg) | Anorexia, grade 3 or 4 ([3]; Total (n=138)) | Dyspnea, grade 3 or 4 ([3]; Total (n=138)) | Edema, grade 3 or 4 ([3]; Total (n=138)) | Elevated Creatinine (adverse event) ([3]; Total (n=138)) | Epistaxis (adverse event) ([3]; Total (n=138)) | Pleural Effusion (adverse event) ([3]; Total (n=138)) | Vomiting, grade 3 or 4 ([3]; Total (n=138))
2: Fatigue (adverse event) ([3]; Sirolimus Alone 10mg) | Hyperlipidemia (adverse event) ([3]; Sirolimus Alone 10mg) | Lymphopenia, grade 3 or 4 ([3]; Sirolimus Alone 10mg) | Mucositis (adverse event) ([3]; Sirolimus Alone 10mg) | Vomiting (adverse event) ([3]; Sirolimus Alone 10mg) | Hypoxia (adverse event) ([3]; Sirolimus Alone 20mg) | Nausea (adverse event) ([3]; Sirolimus Alone 20mg) | Diarrhea (adverse event) ([3]; Sirolimus Alone 30mg) | Elevated Transaminases (adverse event) ([3]; Sirolimus Alone 30mg) | Fever (adverse event) ([3]; Sirolimus Alone 30mg) | Vomiting (adverse event) ([3]; Sirolimus Alone 30mg) | Leukopenia (adverse event) ([3]; Sirolimus Alone 30mg (4h)) | Nausea (adverse event) ([3]; Sirolimus Alone 30mg (4h)) | Vomiting (adverse event) ([3]; Sirolimus Alone 30mg (4h)) | Diarrhea (adverse event) ([3]; Sirolimus Alone 30mg (24h)) | Nausea (adverse event) ([3]; Sirolimus Alone 45mg (24h)) | Elevated Transaminases, grade 3 or 4 ([3]; Total (n=138)) | Hand & Foot Syndrome (adverse event) ([3]; Total (n=138)) | Hypertension (adverse event) ([3]; Total (n=138)) | Hypocalcemia (adverse event) ([3]; Total (n=138)) | Hypoxia (adverse event) ([3]; Total (n=138)) | Mood Alteration (adverse event) ([3]; Total (n=138)) | Nausea, grade 3 or 4 ([3]; Total (n=138)) | Paresthesia (adverse event) ([3]; Total (n=138))
11.3 mL/ng: krebound, typical value [1, 4]
suppressed: phospho-p70S6K activity ([1]; 10 mg weekly dose, 1 week after the initial dose (data not shown))
3: Anemia (adverse event) ([3]; Sirolimus Alone 10mg) | Lymphopenia (adverse event) ([3]; Sirolimus Alone 10mg) | Nausea (adverse event) ([3]; Sirolimus Alone 10mg) | Anemia (adverse event) ([3]; Sirolimus Alone 30mg) | Hyperlipidemia (adverse event) ([3]; Sirolimus Alone 30mg) | Lymphopenia (adverse event) ([3]; Sirolimus Alone 30mg) | Diarrhea (adverse event) ([3]; Sirolimus Alone 45mg (24h)) | Anorexia (adverse event) ([3]; Sirolimus Alone 60mg) | Lymphopenia (adverse event) ([3]; Sirolimus Alone 60mg) | Diarrhea, grade 3 or 4 ([3]; Total (n=138)) | Fatigue, grade 3 or 4 ([3]; Total (n=138)) | Hyperlipidemia, grade 3 or 4 ([3]; Total (n=138)) | Myalgia (adverse event) ([3]; Total (n=138))
5: Anemia (adverse event) ([3]; Sirolimus Alone 20mg) | Diarrhea (adverse event) ([3]; Sirolimus Alone 20mg) | Fatigue (adverse event) ([3]; Sirolimus Alone 60mg) | Vomiting (adverse event) ([3]; Sirolimus Alone 60mg) | Altered taste (adverse event) ([3]; Total (n=138)) | Anemia, grade 3 or 4 ([3]; Total (n=138)) | Edema (adverse event) ([3]; Total (n=138)) | Pneumonia (adverse event) ([3]; Total (n=138))
48: Nausea (adverse event) ([3]; Total (n=138))
52%: Hyperglycemia, subjects with toxicity [3, 5]
12 L/kg: volume of distribution [2]
56: Lymphopenia (adverse event) ([3]; Total (n=138))
59: Hyperlipidemia (adverse event) ([3]; Total (n=138))
5.5: kin (zero-order rate constant for gain of phospho-p70S6K), typical value ([1]; indirect response model with rebound, baseline phosphorylation 100%)
17: Leukopenia (adverse event) ([3]; Total (n=138)) | Mucositis (adverse event) ([3]; Total (n=138))
43%: Hyperlipidemia, subjects with toxicity [3, 5]
0.05: kout (first-order rate constant for loss of phospho-p70S6K), typical value [1, 4]
inhibition: phospho-p70S6K in peripheral T cells ([1]; 48 hours after administration, all dose levels, sirolimus alone study, p = 0.006)
15: Weight Loss (adverse event) ([3]; Total (n=138))
4: Elevated Transaminases (adverse event) ([3]; Sirolimus Alone 20mg) | Fatigue (adverse event) ([3]; Sirolimus Alone 20mg) | Hyperlipidemia (adverse event) ([3]; Sirolimus Alone 20mg) | Lymphopenia (adverse event) ([3]; Sirolimus Alone 20mg) | Nausea (adverse event) ([3]; Sirolimus Alone 30mg) | Diarrhea (adverse event) ([3]; Sirolimus Alone 30mg (4h)) | Vomiting (adverse event) ([3]; Sirolimus Alone 45mg (24h)) | Hyperglycemia (adverse event) ([3]; Sirolimus Alone 60mg) | Weight Loss (adverse event) ([3]; Sirolimus Alone 60mg) | Fever (adverse event) ([3]; Total (n=138)) | Infection, grade 3 or 4 ([3]; Total (n=138)) | Pneumonia, grade 3 or 4 ([3]; Total (n=138))

Reference: publication PMC4410974 (Clinical cancer research : an official journal of the …, 2012)
